Results from different studies.
Protocols differ between the studies behind these lines.
Target: Tyrosine-protein kinase Lck (LCK, Homo sapiens, UniProt P06239)

Structure (SMILES) | observed | method | concentration | remaining binding
COc1cnc(Nc2cccc(S(N)(=O)=O)c2)nc1N1CCN(c2ccccc2)C(=O)C1 | binding | competition with immobilised ligand | 1 µM | 100%
COc1ncc2cc3ccccc3nc2c1C#N | binding | competition with immobilised ligand | 5 µM | 93%
O=C(c1ccc(Nc2ncc(Cl)c(-c3ccc(Cl)s3)n2)cc1)N1CCC(N2CCCC2)CC1 | binding | competition with immobilised ligand | 1 µM | 32%
O=C(NCC1CCOCC1)c1n[nH]cc1NC(=O)c1c(F)cccc1F | binding | competition with immobilised ligand | 1 µM | 100%
C[C@@H](c1ccc(-n2cnc3c(N)ncnc32)cc1)N1CCc2nn(C)c(Cc3ccccc3)c2C1=O | binding | competition with immobilised ligand | 0.1 µM | 94%
C=CC(=O)N1CCC(C(=O)NCC(=O)N2CCN(c3nc(-c4cnc(N)nc4C(F)F)nc(N4CCOCC4)n3)CC2)CC1 | binding | competition with immobilised ligand | 1 µM | 90%
CCCOc1ccc([C@H]2[C@H](C(=O)O)[C@@H](c3ccc4c(c3)OCO4)CN2CC(=O)Nc2c(CC)cccc2CC)cc1 | cell-free assay | competition with immobilised ligand | 1 µM | 100%
O=C(c1ccc(Nc2nccc(-c3cc4ccccc4s3)n2)cc1)N1CCC(N2CCCC2)CC1 | binding | competition with immobilised ligand | 1 µM | 34%
N#Cc1ccc(Nc2ccc3[nH]c(=O)[nH]c3c2)c(Cl)c1 | cell-free assay | competition with immobilised ligand | 1 µM | 100%
O=C(NCCCN1CCOCC1)c1ccc(Nc2nccc(-c3cc4ccccc4s3)n2)cc1 | binding | competition with immobilised ligand | 1 µM | 76%
CN([C@@H]1CCc2c(CC(=O)O)c3cc(S(C)(=O)=O)ccc3n2C1)S(=O)(=O)c1ccc(F)cc1 | cell-free assay | competition with immobilised ligand | 1 µM | 100%
F[C@@H]1CCN(c2nccc(-c3cnn4ncccc34)n2)C1 | binding |  | 1 µM | 100%
CNC(=O)c1ccc(Nc2ncc(C(F)(F)F)c(NCc3nccnc3N(C)S(C)(=O)=O)n2)cc1 | cell-free assay | competition with immobilised ligand | 0.1 µM | 87%
CN(CCCC(F)(F)F)c1nccc(-c2cnn3ncccc23)n1 | binding |  | 1 µM | 89%
CNCc1ccccc1-c1csc([C@H](C)Nc2nc(C)nc3cc(OC)c(OC)cc23)c1 | cell-free assay | competition with immobilised ligand | 1 µM | 100%
C[C@@H]1CCN(c2nccc(-c3cnn4ncccc34)n2)C1 | binding |  | 1 µM | 93%
